Laboratory results taken from ChEMBL document CHEMBL2424628, “Discovery of potent and selective nonsteroidal indazolyl amide glucocorticoid receptor agonists” (Bioorg Med Chem Lett, 2013).

Assays:
Homo sapiens [1] = species on record: Homo sapiens; experiment: Selectivity ratio of Ki for progesterone receptor (unknown origin) to Ki for glucocorticoid receptor (unknown origin)
Homo sapiens [2] = species on record: Homo sapiens; experiment: Selectivity ratio of Ki for androgen receptor (unknown origin) to Ki for glucocorticoid receptor (unknown origin)
Progesterone receptor = target: T1, Progesterone receptor (Homo sapiens, UniProt P06401); experiment: Binding affinity to progesterone receptor (unknown origin) by fluorescence polarization assay
T1 sequence (P06401 whole entry): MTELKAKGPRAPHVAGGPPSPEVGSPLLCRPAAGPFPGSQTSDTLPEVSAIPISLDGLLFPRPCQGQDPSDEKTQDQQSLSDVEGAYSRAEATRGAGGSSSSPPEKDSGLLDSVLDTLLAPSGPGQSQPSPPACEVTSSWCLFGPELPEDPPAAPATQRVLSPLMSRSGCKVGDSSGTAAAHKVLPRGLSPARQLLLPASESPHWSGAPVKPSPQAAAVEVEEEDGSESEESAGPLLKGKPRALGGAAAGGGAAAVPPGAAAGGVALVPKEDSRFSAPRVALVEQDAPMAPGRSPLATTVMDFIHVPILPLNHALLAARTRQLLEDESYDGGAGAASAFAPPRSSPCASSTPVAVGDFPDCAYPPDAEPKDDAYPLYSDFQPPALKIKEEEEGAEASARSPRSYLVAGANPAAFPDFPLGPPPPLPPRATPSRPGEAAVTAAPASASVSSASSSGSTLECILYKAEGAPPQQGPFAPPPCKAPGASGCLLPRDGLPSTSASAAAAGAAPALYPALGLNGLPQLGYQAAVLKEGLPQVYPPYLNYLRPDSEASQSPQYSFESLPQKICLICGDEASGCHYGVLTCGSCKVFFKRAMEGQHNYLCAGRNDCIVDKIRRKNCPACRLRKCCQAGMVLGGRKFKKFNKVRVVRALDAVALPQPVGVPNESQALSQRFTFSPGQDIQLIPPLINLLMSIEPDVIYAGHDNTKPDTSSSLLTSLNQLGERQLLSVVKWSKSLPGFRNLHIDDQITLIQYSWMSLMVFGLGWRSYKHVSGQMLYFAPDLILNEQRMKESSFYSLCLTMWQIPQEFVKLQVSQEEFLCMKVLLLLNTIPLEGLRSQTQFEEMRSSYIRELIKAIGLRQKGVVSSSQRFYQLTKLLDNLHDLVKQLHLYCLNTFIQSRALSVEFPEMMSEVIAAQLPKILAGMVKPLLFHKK
How it was run: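 Fluorescence polarization competition between test compound and a fluorescently labeled ligand for full-length receptor or its ligand binding domain. IC50 from a four-parameter logistic fit of the polarization signal, converted to Ki with Cheng–Prusoff […]. Means of duplicate experiments.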

[3] = target: T2, Glucocorticoid receptor (Homo sapiens) (UniProt P04150); experiment: Agonist activity at glucocorticoid receptor in human A549 cells assessed as inhibition of PMA-induced AP-1 activation by luciferase reporter gene assay relative to dexamethasone; type: cell-based
T2 sequence (whole entry): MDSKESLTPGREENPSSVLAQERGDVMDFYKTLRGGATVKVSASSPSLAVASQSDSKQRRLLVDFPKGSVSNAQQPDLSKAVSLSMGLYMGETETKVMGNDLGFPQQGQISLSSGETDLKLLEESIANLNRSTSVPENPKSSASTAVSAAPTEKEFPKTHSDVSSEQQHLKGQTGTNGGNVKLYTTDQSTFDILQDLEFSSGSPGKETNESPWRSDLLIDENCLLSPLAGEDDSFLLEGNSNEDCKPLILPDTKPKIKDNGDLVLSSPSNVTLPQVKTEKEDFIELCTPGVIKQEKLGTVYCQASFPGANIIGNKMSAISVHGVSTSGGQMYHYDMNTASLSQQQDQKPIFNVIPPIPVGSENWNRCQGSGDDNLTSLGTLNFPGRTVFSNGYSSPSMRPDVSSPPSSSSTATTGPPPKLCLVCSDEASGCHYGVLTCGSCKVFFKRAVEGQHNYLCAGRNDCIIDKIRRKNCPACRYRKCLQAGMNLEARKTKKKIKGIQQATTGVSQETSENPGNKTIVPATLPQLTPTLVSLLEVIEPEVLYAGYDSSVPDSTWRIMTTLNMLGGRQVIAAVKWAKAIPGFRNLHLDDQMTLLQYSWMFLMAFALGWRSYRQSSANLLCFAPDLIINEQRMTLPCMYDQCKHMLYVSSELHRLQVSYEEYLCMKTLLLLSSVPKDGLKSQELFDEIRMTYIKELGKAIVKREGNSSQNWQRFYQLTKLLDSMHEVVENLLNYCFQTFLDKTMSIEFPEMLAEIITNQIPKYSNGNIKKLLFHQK
How it was run: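 A549 lung epithelial cells stably carrying a luciferase reporter with 5 copies of the AP-1 response element; AP-1 induced with PMA (15 ng/ml). Compound inhibition of induction read as decreased luciferase. […] Means of two or more experiments in triplicate.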

Glucocorticoid receptor = target: T3, Glucocorticoid receptor (Homo sapiens, UniProt P04150); experiment: Agonist activity at glucocorticoid receptor in human A549 cells assessed as inhibition of PMA-induced AP-1 activation by luciferase reporter gene assay; type: cell-based
T3 sequence (P04150 whole entry): T2 sequence (whole entry)

Row | Ratio Ki (Homo sapiens [1]) | Ratio Ki (Homo sapiens [2]) | Ki (Progesterone receptor) [nM] | Efficacy [3] [%] | EC50 (Glucocorticoid receptor) [nM] | SMILES
1 | 10 | > 1000 | 107 | 93 | 2.4 | CC(C)(C(=O)Nc1nncs1)[C@@H](c1ccccc1)c1ccc2c(cnn2-c2ccc(F)cc2)c1
2 | 10 | > 1000 | 56 | 50 | 92 | CC(C)(C(=O)Nc1nncs1)[C@H](c1ccccc1)c1ccc2c(cnn2-c2ccc(F)cc2)c1
